{"source": "ChEMBL document CHEMBL1158474", "about": "“Focus on the controversial activation of human iNKT cells by 4-deoxy analogue of KRN7000” (J Med Chem, 2009)", "key": {"Mus musculus [1]": {"system": "Mus musculus", "assay": "Regulation of immune response in C57BL/6J mouse assessed as induction of NKT cell cytokine response-related IFN-gamma secretion at 100 ug/kg, ip after 18 hrs by ELISA", "assay_type": "functional, organism-based", "in_short": "(§1)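 Mice were given glycolipid ip at 10, 50, 100 or 1000 μg/kg. Cytokine release kinetics (TNF-α, IL-4, IFN-γ) were followed over time after injection, with sampling that included 4 h and 18 h. Groups were compared statistically (P < 0.05 threshold).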"}, "iNKT [2]": {"system": "iNKT", "assay": "Effect on immune response in human iNKT cells stimulated by antigen-presenting CD1d-transfected human HeLa cells assessed as induction of TNFalpha release by MTT assay", "assay_type": "functional, cell-based", "in_short": "(§2)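 A human Vα24 iNKT cell line was stimulated for 6 h by CD1d-transfected HeLa cells loaded overnight with increasing glycolipid concentrations. Before loading, the glycolipid was solubilized in DMSO for a couple of hours at 37 °C. Supernatant TNF-α was measured by a cellular assay, and IFN-γ and IL-4 by ELISA. Triplicates were run, and one representative of three experiments is shown. EC50 values were given as mean ± SD.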"}, "iNKT [3]": {"system": "iNKT", "assay": "Effect on immune response in human iNKT cells stimulated by antigen-presenting CD1d-transfected human HeLa cells assessed as induction of IFN-gamma release by ELISA", "assay_type": "functional, cell-based", "in_short": "as §2"}, "iNKT [4]": {"system": "iNKT", "assay": "Effect on immune response in human iNKT cells stimulated by antigen-presenting CD1d-transfected human HeLa cells assessed as induction of IL4 release by ELISA", "assay_type": "functional, cell-based", "in_short": "as §2"}, "Mus musculus [5]": {"system": "Mus musculus", "assay": "Regulation of immune response in C57BL/6J mouse assessed as induction of NKT cell cytokine response-related IFN-gamma secretion at 10 to 1000 ug/kg, ip after 2 hrs by ELISA", "assay_type": "functional, organism-based"}, "Mus musculus [6]": {"system": "Mus musculus", "assay": "Regulation of immune response in C57BL/6J mouse assessed as induction of NKT cell cytokine response-related IFN-gamma secretion at 10 to 1000 ug/kg, ip after 14 hrs by ELISA", "assay_type": "functional, organism-based"}, "Mus musculus [7]": {"system": "Mus musculus", "assay": "Regulation of immune response in C57BL/6J mouse assessed as induction of NKT cell cytokine response-related IL2 secretion at 10 to 1000 ug/kg, ip after 2 hrs by ELISA", "assay_type": "functional, organism-based"}, "Mus musculus [8]": {"system": "Mus musculus", "assay": "Regulation of immune response in C57BL/6J mouse assessed as induction of NKT cell cytokine response-related IL2 secretion at 10 to 1000 ug/kg, ip after 14 hrs by ELISA", "assay_type": "functional, organism-based"}, "Mus musculus [9]": {"system": "Mus musculus", "assay": "Regulation of immune response in C57BL/6J mouse assessed as induction of NKT cell cytokine response-related TNFalpha secretion at 100 ug/kg, ip after 4 hrs by ELISA", "assay_type": "functional, organism-based", "in_short": "as §1"}, "Mus musculus [10]": {"system": "Mus musculus", "assay": "Regulation of immune response in C57BL/6J mouse assessed as induction of NKT cell cytokine response-related IL4 secretion at 100 ug/kg, ip after 4 hrs by ELISA", "assay_type": "functional, organism-based", "in_short": "as §1"}}, "note": "Calls of active or inactive are those of the source."}
{"smiles": "CCCCCCCCCCCCCCCCCCCCCCCCCC(=O)N[C@@H](CO[C@H]1O[C@H](CO)[C@H](O)[C@H](O)[C@H]1O)C(O)[C@H](O)CCCCCCCCCCCCCC", "note": "(single isomer, unassigned) [RGI-7000]", "values": [{"measurement": "Activity", "setting": "Mus musculus [1]", "result": "Active"}, {"measurement": "EC50", "setting": "iNKT [2]", "result": 5, "unit": "nM"}, {"measurement": "Activity", "setting": "iNKT [3]", "result": "Active"}, {"measurement": "Activity", "setting": "iNKT [4]", "result": "Active"}, {"measurement": "Activity", "setting": "Mus musculus [5]", "result": "Active"}, {"measurement": "Activity", "setting": "Mus musculus [6]", "result": "Active"}, {"measurement": "Activity", "setting": "Mus musculus [7]", "result": "Active"}, {"measurement": "Activity", "setting": "Mus musculus [8]", "result": "Active"}, {"measurement": "Activity", "setting": "Mus musculus [9]", "result": "Active"}, {"measurement": "Activity", "setting": "Mus musculus [10]", "result": "Active"}]}
